Laboratory results as given in ChEMBL document CHEMBL1134486, “Synthesis and biological evaluation of purine-containing butenolides” (J Med Chem, 2001).

How the values were obtained:
HeLa [1] = experiment: Ability to inhibit cytopathogenicity of herpes simplex type 1 virus (KOS) in HeLa cell culture; assay type: functional, cell-based; details: Homo sapiens
Summary of the method: (§1)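 Inhibition of virus-induced cytopathogenicity measured in HeLa cell culture; IC50 derived by linear regression, mean of duplicate determinations.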

[2] = Anticancer activity carried out in vitro against human T-lymphocyte Molt4/C8; assay type: functional, cell-based; details: MOLT-4
Summary of the method: (§2)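 Cells grown in DMEM with 10% FBS, 2.0 mM glutamine, penicillin/streptomycin, 5% CO2, 37 °C; exponential-phase cells (200 cells/mL) given compounds at various concentrations, counted at 24, 48, 72 h; IC50 for 50% proliferation inhibition at 72 h from dose-response curves of two independent experiments.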

P388 = experiment: Anticancer activity carried out in vitro against murine leukemia P388; assay type: functional, cell-based; details: Mus musculus; summary of the method: as §2
HeLa [3] = experiment: Concentration required to cause microscopically visible change or disruption in about 50% of cell sheet of HeLa cells; assay type: functional, cell-based, Homo sapiens
Summary of the method: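 HeLa cells exposed to compounds at different concentrations; toxicity scored as morphological change, value is concentration causing microscopically visible change or disruption in about 50% of the cell sheet; mean of duplicate determinations.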

L1210 = experiment: Anticancer activity carried out in vitro against murine leukemia L1210; assay type: functional, cell-based; details: Mus musculus; summary of the method: as §2
MCF7 = experiment: Anticancer activity carried out in vitro against breast carcinoma MCF-7; assay type: functional, cell-based; details: Homo sapiens; summary of the method: as §2
[4] = Anticancer activity carried out in vitro against human T-lymphocyte CEM/0; assay type: functional; details: CCRF-CEM; summary of the method: as §2
HeLa [5] = experiment: Ability to inhibit cytopathogenicity of thymidine kinase-deficient (TK-) strain of Varicella zoster virus (YS/R) in HeLa cell culture; assay type: functional, cell-based; details: Homo sapiens; summary of the method: as §1
HeLa [6] = experiment: Ability to inhibit cytopathogenicity of thymidine kinase-positive(TK+) strain of Varicella zoster virus (YS) in HeLa cell culture; assay type: functional, cell-based; details: Homo sapiens; summary of the method: as §1
HeLa [7] = experiment: Ability to inhibit cytopathogenicity of herpes simplex type 2 virus (G) in HeLa cell culture; details: Homo sapiens
Adenosine deaminase = target: T1, Adenosine deaminase (Bos taurus, UniProt P56658); experiment: Rate of deamination in the presence of calf mucosal adenosine deaminase (ADA)
T1 sequence (P56658 whole entry): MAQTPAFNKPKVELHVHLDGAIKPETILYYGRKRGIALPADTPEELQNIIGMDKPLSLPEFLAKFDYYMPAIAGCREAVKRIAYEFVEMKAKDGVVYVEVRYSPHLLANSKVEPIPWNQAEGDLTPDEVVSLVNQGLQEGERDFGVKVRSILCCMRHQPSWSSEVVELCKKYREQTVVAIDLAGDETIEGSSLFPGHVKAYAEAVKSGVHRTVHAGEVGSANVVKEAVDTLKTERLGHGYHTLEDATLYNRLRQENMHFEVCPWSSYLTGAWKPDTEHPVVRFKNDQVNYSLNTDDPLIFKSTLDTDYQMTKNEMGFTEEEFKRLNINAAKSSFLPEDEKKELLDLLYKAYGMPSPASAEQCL
Summary of the method: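 Deamination rates followed with calf mucosal ADA (EC 3.5.4.4) in buffer solutions; Km and Vmax relative to adenosine as substrate; inhibition (Ki) assessed with adenosine as substrate.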

Row | SMILES | IC50 (HeLa [1]) | IC50 [2] | IC50 (P388) | IC50 (HeLa [3]; Homo sapiens, HeLa) | IC50 (L1210) | IC50 (MCF7) | IC50 [4] | IC50 (HeLa [5]) | IC50 (HeLa [6]) | IC50 (HeLa [7]) | Ki (Adenosine deaminase) | IC50 (HeLa [3]; hela)
1 | COC1=C(OC)C(O)(CCn2cnc3c(Cl)ncnc32)OC1=O (racemic) | > 128 µM | > 120 µM | > 120 µM | 149 µM | > 120 µM | > 120 µM | > 120 µM | > 128 µM | > 128 µM |  |  | 
2 | Nc1ccn([C@@H]2O[C@H](CO)[C@@H](O)[C@@H]2O)c(=O)n1 [CYTARABINE] |  | 0.65 µM | 0.14 µM |  | 0.17 µM | 1.03 µM | 0.78 µM |  |  |  |  | 
3 | COC1=C(OC)/C(=C/Cn2cnc3c(N)ncnc32)OC1=O | 14.5 µM | 78.5 µM | 2.67 µM | 42.4 µM | 93.4 µM | > 120 µM | 84.5 µM | 6.07 µM | 12.8 µM |  | 316 µM | 
4 | COC1=C(OC)C(O)(CCn2cnc3c(N)ncnc32)OC1=O (stereo not given) | > 128 µM | > 120 µM | > 120 µM | 157 µM | > 120 µM | > 120 µM | > 120 µM | > 128 µM | > 128 µM |  | > 800 µM | 
5 | COC1=C(OC)C(O)(CCn2cnc3c(Cl)ncnc32)OC1=O (stereo in doubt; (-)-4) |  |  |  |  |  |  |  |  |  |  |  | 132 µM
6 | O=C1O/C(=C/Cn2cnc3c(Cl)ncnc32)C(OCc2ccc([N+](=O)[O-])cc2)=C1OCc1ccc([N+](=O)[O-])cc1 | 28.4 µM | > 120 µM | > 120 µM | 17 µM | > 120 µM | > 120 µM | > 120 µM | 34.7 µM | 37.5 µM |  |  | 
7 | COC1=C(OC)/C(=C/Cn2cnc3c(Cl)ncnc32)OC1=O | 10.9 µM | 5.97 µM | 8.12 µM | 23.4 µM | 4.52 µM | 16.9 µM | 4.71 µM | 1.62 µM | 5.92 µM |  |  | 
8 | COC1=C(OC)/C(=C/C(n2cnc3c(Cl)ncnc32)P(=O)(OC)OC)OC1=O (stereo not given) | 13.2 µM | 12.5 µM | 14.3 µM | 28.1 µM | 16.2 µM | 90.1 µM | 96 µM | 5.03 µM | 10.2 µM |  |  | 

Other lines, results leading:

Row | IC50 (HeLa [1]) | IC50 [2] | IC50 (P388) | IC50 (HeLa [3]; Homo sapiens, HeLa) | IC50 (L1210) | IC50 (MCF7) | IC50 [4] | IC50 (HeLa [5]) | IC50 (HeLa [6]) | IC50 (HeLa [7]) | Ki (Adenosine deaminase) | IC50 (HeLa [3]; hela) | SMILES
9 | 9.83 µM | 7.35 µM | 6.49 µM | 19.3 µM | 5.81 µM | 15.4 µM | 3.98 µM | 1.03 µM | 4.4 µM |  |  |  | COC1=C(OCc2ccc([N+](=O)[O-])cc2)/C(=C\Cn2cnc3c(Cl)ncnc32)OC1=O
10 | 0.11 µM |  |  | 254 µM |  |  |  | 26.4 µM | 8.71 µM | 0.19 µM |  |  | Nc1nc2c(ncn2COCCO)c(=O)[nH]1 [ACYCLOVIR]
11 | 7.24 µM | 6.16 µM | 7.42 µM | 20.2 µM | 6.03 µM | 14.2 µM | 5.04 µM | 0.89 µM | 6.32 µM |  |  |  | COC1=C(OCc2ccc([N+](=O)[O-])cc2)C(=O)O/C1=C/Cn1cnc2c(Cl)ncnc21
